# Source: the array DNA melting data of Ke et al. (doi:10.1101/2024.01.08.574731)
# Tests used:
# [1] = folding enthalpy; higher = less favourable; fluorescence melt of hairpins on a sequencing array, two-state fit; details: sodium 0.088 M
# Summary of the method: (§1)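 In 50 mM Na-HEPES pH 8.0 containing 25 mM NaCl, hairpins from the library on a sequenced MiSeq flow cell were imaged for Cy3 fluorescence at 2.5 °C steps up to 60 °C, with Cy3 and quencher oligos annealed. After normalisation to pre-quench Cy3 and to control constructs, two-state fits with bootstrapping gave melting temperature and folding enthalpy. Four replicates were combined by inverse-variance weighting, and fitted temperatures were shifted up by 9.35 °C to match UV melts.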
# [2] = melting temperature; fluorescence melt of hairpins on a sequencing array, two-state fit, raised by 9.35 °C to match UV melts; details: sodium 0.088 M
# Summary of the method: as §1
sequence,measurement,setting,value
GGCGACCCGAAAGGGGCC (((..(((....)))))),folding enthalpy,[1],-13.1 kcal/mol
same,Tm,[2],54.6 °C
GCTCTGGGAAACTAGGGC ((.((.(....).)).)),folding enthalpy,[1],-27.7 kcal/mol
same,Tm,[2],36.5 °C
CGTTCGGAAACGAAGACG ((((((....)))..))),folding enthalpy,[1],-26.2 kcal/mol
same,Tm,[2],34.9 °C
CGGCTCGGAAACGACCCG (((.(((....))).))),folding enthalpy,[1],-29.4 kcal/mol
same,Tm,[2],42.9 °C
GCCTCGCGAAAGCCAAGC ((.(.((....)).).)),folding enthalpy,[1],-6.14 kcal/mol
same,Tm,[2],28.4 °C
GGGGACGAAAGTCAGCCC ((((((....)))..))),folding enthalpy,[1],-15.4 kcal/mol
same,Tm,[2],49.5 °C
GGGCATGGAAACATACCC (((.(((....))).))),folding enthalpy,[1],-31.8 kcal/mol
same,Tm,[2],44.1 °C
GTCATTCGAAAGAAGAC (((.(((....)))))),folding enthalpy,[1],-16.5 kcal/mol
same,Tm,[2],33 °C
GAGACTGAAAAGTCTC ((((((....)))))),folding enthalpy,[1],-35.9 kcal/mol
same,Tm,[2],57.5 °C
GTCTTCGAAAGAATTGAC ((((((....)))..))),folding enthalpy,[1],-10.7 kcal/mol
same,Tm,[2],26.2 °C
GATCCCCCTAGGGATC ((((((....)))))),folding enthalpy,[1],-32.6 kcal/mol
same,Tm,[2],61.3 °C
GATCTTTCCTAAGATC ((((((....)))))),folding enthalpy,[1],-34.2 kcal/mol
same,Tm,[2],45.1 °C
GTACGCGGAAACGTGTGC (.((.((....)).)).),folding enthalpy,[1],-20.8 kcal/mol
same,Tm,[2],46.2 °C
GAAACCGAAAGGTCTTTC ((((((....)))..))),folding enthalpy,[1],-14 kcal/mol
same,Tm,[2],32.3 °C
GGACACGAAAGTGCGTCC ((((((....)))..))),folding enthalpy,[1],-18.2 kcal/mol
same,Tm,[2],40.5 °C
CGAGAGAAATCTCG (((((....))))),folding enthalpy,[1],-23.9 kcal/mol
same,Tm,[2],47.5 °C
GATCTTCGTAAGATC ((((((...)))))),folding enthalpy,[1],-30.9 kcal/mol
same,Tm,[2],45.2 °C
GATACAGCGAAAGCTATC (((..(((....)))))),folding enthalpy,[1],-10.4 kcal/mol
same,Tm,[2],26.2 °C
GCCCCCGAAAGGGTGGC ((((((....))).))),folding enthalpy,[1],-21 kcal/mol
same,Tm,[2],65.9 °C
GATCGACATTTCGATC ((((((....)))))),folding enthalpy,[1],-38.6 kcal/mol
same,Tm,[2],50.8 °C
GATCTGCGAAAGCATATC (((.(((....))).))),folding enthalpy,[1],-20.7 kcal/mol
same,Tm,[2],41.1 °C
CGAATCGGAAACGAGTCG (((.(((....))).))),folding enthalpy,[1],-40.2 kcal/mol
same,Tm,[2],51.3 °C
GTCAAAGAAATTTGAC ((((((....)))))),folding enthalpy,[1],-29.1 kcal/mol
same,Tm,[2],45 °C
GCATGTCGAAAGACTTGC (((.(((....))).))),folding enthalpy,[1],-43.8 kcal/mol
same,Tm,[2],54.6 °C
GCCGTCGAAAGACCGGGC ((((((....)))..))),folding enthalpy,[1],-22.1 kcal/mol
same,Tm,[2],50.3 °C
GTACCCGAAAGGGGTAC ((((((....))).))),folding enthalpy,[1],-27.8 kcal/mol
same,Tm,[2],59.2 °C
GAAGCGGGAAACCGCCTC ((.((((....)))).)),folding enthalpy,[1],-10.8 kcal/mol
same,Tm,[2],36.7 °C
GCGCTGCGAAAGCGTCGC (((..((....))..))),folding enthalpy,[1],-25.4 kcal/mol
same,Tm,[2],59.7 °C
GGTCTGGGAAACTAGACC (((((.(....).))))),folding enthalpy,[1],-41.5 kcal/mol
same,Tm,[2],50.6 °C
GAATAACGAAAGTTCTTC (((.(((....))).))),folding enthalpy,[1],-20.7 kcal/mol
same,Tm,[2],32.2 °C
GCCGATGGAAACATTGGC (((.(((....))).))),folding enthalpy,[1],-55.2 kcal/mol
same,Tm,[2],54.6 °C
CGAGGGAAACCTCG (((((....))))),folding enthalpy,[1],-25.4 kcal/mol
same,Tm,[2],53.7 °C
GTCCCCGGAAACGAGGAC ((((.((....)).)))),folding enthalpy,[1],-32.1 kcal/mol
same,Tm,[2],48 °C
GGGCCTACGAAAGTACCC (((..(((....)))))),folding enthalpy,[1],-9.06 kcal/mol
same,Tm,[2],34.7 °C
GGTGCCGGAAACGGTACC (((.(((....))).))),folding enthalpy,[1],-35.8 kcal/mol
same,Tm,[2],64.1 °C
CGCGGACGGAAACGTGCG (((..(((....)))))),folding enthalpy,[1],-36.2 kcal/mol
same,Tm,[2],50 °C
CGGGCGGAAACGCGACCG ((((((....)))..))),folding enthalpy,[1],-30.5 kcal/mol
same,Tm,[2],57.8 °C
GTCGATGAAAATCGAC ((((((....)))))),folding enthalpy,[1],-39.4 kcal/mol
same,Tm,[2],61.3 °C
GCGAACGAAAGTTTACGC ((((((....)))..))),folding enthalpy,[1],-21.2 kcal/mol
same,Tm,[2],43 °C
GATCATTCTTATGATC ((((((....)))))),folding enthalpy,[1],-40.9 kcal/mol
same,Tm,[2],48.6 °C
GCTGATGCGAAAGCAAGC (((..(((....)))))),folding enthalpy,[1],-19.4 kcal/mol
same,Tm,[2],43.5 °C
GCTAGAGGAAACTCCAGC (((.(((....))).))),folding enthalpy,[1],-22.2 kcal/mol
same,Tm,[2],34.8 °C
GATGGCGCGAAAGCGATC (((..(((....)))))),folding enthalpy,[1],-11 kcal/mol
same,Tm,[2],31.6 °C
GCTTTGCGAAAGCGGAGC (((..((....))..))),folding enthalpy,[1],-17.3 kcal/mol
same,Tm,[2],53.6 °C
GCGGTTAACCGC ((((....)))),folding enthalpy,[1],-28.7 kcal/mol
same,Tm,[2],66.7 °C
GATCGCAGTGCGATC ((((((...)))))),folding enthalpy,[1],-30.1 kcal/mol
same,Tm,[2],67.6 °C
GGCCCGGGAAACCGAGCC (((.(((....))).))),folding enthalpy,[1],-46 kcal/mol
same,Tm,[2],54.2 °C
GATCCCTGGGGGGATC ((((((....)))))),folding enthalpy,[1],-37.2 kcal/mol
same,Tm,[2],63.9 °C
GTTAACCGAAAGGTCAAC (((.(((....))).))),folding enthalpy,[1],-20.5 kcal/mol
same,Tm,[2],37.7 °C
GATCGGGGGGCCGATC ((((((....)))))),folding enthalpy,[1],-53.6 kcal/mol
same,Tm,[2],57.3 °C
GTCCTTGCGAAAGCAGAC (((..(((....)))))),folding enthalpy,[1],-12.3 kcal/mol
same,Tm,[2],32.3 °C
GCCTCGGCGAAAGCCGGC (((..(((....)))))),folding enthalpy,[1],-4.13 kcal/mol
same,Tm,[2],54.4 °C
GATCAAGTGTTGATC ((((((...)))))),folding enthalpy,[1],-32 kcal/mol
same,Tm,[2],40.9 °C
GGTCAAGGAAACTCGACC ((((.((....)).)))),folding enthalpy,[1],-26.6 kcal/mol
same,Tm,[2],40.8 °C
GACGCCGAAAGGCCAGTC ((((((....)))..))),folding enthalpy,[1],-15 kcal/mol
same,Tm,[2],40.7 °C
GTCAACGAAAGTTGCGAC ((((((....)))..))),folding enthalpy,[1],-17.7 kcal/mol
same,Tm,[2],46.6 °C
GGGTCCGGAAACGGATCC ((.((((....)))).)),folding enthalpy,[1],-38.1 kcal/mol
same,Tm,[2],59.1 °C
GATTGAGGAAACTCAGTC ((.((((....)))).)),folding enthalpy,[1],-26.8 kcal/mol
same,Tm,[2],36.6 °C
GCGGCGCGAAAGCGATGC ((..(((....)))..)),folding enthalpy,[1],-38.6 kcal/mol
same,Tm,[2],69.1 °C
GGACTCGGAAACGAGCCC ((.((((....)))).)),folding enthalpy,[1],-34.7 kcal/mol
same,Tm,[2],53.5 °C
CGGACGGAAACGTTTCCG ((((((....)))..))),folding enthalpy,[1],-12.5 kcal/mol
same,Tm,[2],46.4 °C
GCCATGCGAAAGCTTTGC ((.(.((....)).).)),folding enthalpy,[1],-11.7 kcal/mol
same,Tm,[2],36.1 °C
GTTTTGGGAAACTAAAAC (((((.(....).))))),folding enthalpy,[1],-24.3 kcal/mol
same,Tm,[2],36.6 °C
GAACGGCGAAAGCCTTTC (((.(((....))).))),folding enthalpy,[1],-18 kcal/mol
same,Tm,[2],39.7 °C
GCGTAGGACGC ((((...)))),folding enthalpy,[1],-17.2 kcal/mol
same,Tm,[2],55.2 °C
GATCACCAGGTGATC ((((((...)))))),folding enthalpy,[1],-26.5 kcal/mol
same,Tm,[2],54.8 °C
GATCTTCCCTAAGATC ((((((....)))))),folding enthalpy,[1],-31.1 kcal/mol
same,Tm,[2],43.3 °C
GGAATGGCGAAAGCCTCC (((..(((....)))))),folding enthalpy,[1],-10.2 kcal/mol
same,Tm,[2],36.7 °C
GGTGGCGAAAGCCATACC ((((((....)))..))),folding enthalpy,[1],-12 kcal/mol
same,Tm,[2],45.6 °C
